GASC1 inh = inhibitors of GASC-1 (KDM4C) histone demethylase, primary screen, biochemical, single concentration HTS; Lysine-specific demethylase 4C (Homo sapiens), Q9H3R0; GST-KDM4C 2-372, H3K9me3 peptide, LANCE TR-FRET; inhibition, % at 12.5 µM; 96,000 tested, 0.15% active; AID 720574, 2013;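 active = mean replicate inhibition above about 25%, with at least 55% of replicates also reaching it, limit read from the data, passing the limit was not always enough; inconclusive = only one of those two conditions met; inactive = neither condition met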
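reagent = H3K9me3 peptide substrate, Fe(II), 2-oxoglutarate | system = GST-tagged GASC-1 (JMJD2C) catalytic fragment, aa 2-372 | amount = enzyme final amount 10 nM | read-out = Fall in 671/618 emission ratio as inhibition | medium = HEPES buffer, pH 7.5, plus ascorbate | schedule = 30 min reaction, 60 min detection, RT | measured by = LANCE TR-FRET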
IDH1 R132H inh = inhibitors of IDH1 R132H reductase, primary screen, biochemical, plate reader, single point | Isocitrate dehydrogenase [NADP] cytoplasmic (Homo sapiens), O75874 | diaphorase/resazurin fluorescence, 60 min | inhibition, % at 10 µM | 70,000 tested, 0.18% active | AID 624101, 2012; in the data active = inhibition above about 34%; inconclusive = no clear call, values can overlap the other calls; inactive = below about 11%;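 note: 0% = DMSO and 100% = no enzyme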
Target sequence (O75874 whole entry R132H): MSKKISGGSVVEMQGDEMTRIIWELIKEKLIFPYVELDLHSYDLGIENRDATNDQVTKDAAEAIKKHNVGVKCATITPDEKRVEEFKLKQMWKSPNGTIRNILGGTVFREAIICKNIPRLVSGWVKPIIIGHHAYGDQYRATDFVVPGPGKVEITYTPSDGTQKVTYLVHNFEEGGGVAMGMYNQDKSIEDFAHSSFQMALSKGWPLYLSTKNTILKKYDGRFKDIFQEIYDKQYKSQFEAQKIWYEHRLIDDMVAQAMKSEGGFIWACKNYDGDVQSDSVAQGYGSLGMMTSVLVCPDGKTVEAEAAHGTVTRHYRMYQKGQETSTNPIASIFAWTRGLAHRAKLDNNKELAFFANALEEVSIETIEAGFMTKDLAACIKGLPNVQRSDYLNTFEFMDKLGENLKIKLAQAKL
Pf Dd2 growth = P. falciparum Dd2 growth inhibitors, primary screen, SYBR Green fluorescence, single dose replicates; 72 h; hits give low values; activity change, % at 10 µM; 94,000 tested, 2.3% active; AID 1159554, 2015; in the data active = activity change below about -80%; inconclusive = no clear call, values can overlap the other calls
Tcruzi prolif = T. cruzi intracellular proliferation inhibitors, primary screen, cell-based, beta-gal Tulahuen parasites, NIH3T3 host, luminescence; T. cruzi beta-gal in NIH3T3, GalScreen luminescence, 90 h; inhibition, % at 8.34 µM; AID 624255, 2012; 77,000 tested, 5.9% active;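 active = mean inhibition above about 93%, with at least 55% of replicates each passing it, limit read from the data, passing the limit was not always enough; inconclusive = only one of those two conditions holds; inactive = neither condition holds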
* = called active by the depositor; ? = inconclusive; · = no result shown. A selection: hits, their analogues and other compounds. The true share with any hit is near 5.9%.

SMILES	GASC1 inh	IDH1 R132H inh	Pf Dd2 growth	Tcruzi prolif
COCC(=O)N1CC2(C1)CN(Cc1cc(F)ccc1F)[C@H](CO)c1[nH]c3cc(OC)ccc3c12	-1.2	·	-87.2*	·
CCOC(=O)C1=C(C)N(c2nonc2NC(C)=O)C(N)=C(C#N)C1c1ccc(Br)cc1 (configuration not stated)	·	1.4	·	·
CN(C)C(=O)[C@@H]1[C@@H](CO)[C@@H]2Cn3c(ccc(-c4ccccc4)c3=O)[C@H]1N2CC1CCCC1	-0.3	·	5.4	86.8
C[C@H](CO)N1C[C@H](C)[C@@H](CN(C)Cc2ccc(C(=O)Nc3ccccc3N)cc2)Oc2ccc(NC(=O)Nc3ccc4c(c3)OCO4)cc2CC1=O	-1.3	-0.4	-83.4*	39.3
C[C@@H]1CN([C@@H](C)CO)C(=O)c2cc(NC(=O)Nc3cccc4ccccc34)ccc2O[C@@H](C)CCCCO[C@@H]1CN(C)S(=O)(=O)c1ccc(F)cc1	-0.4	-3.5	-82.9*	30.3
O=C(C[C@@H]1CC[C@H]2[C@@H](COC[C@@H](O)CN2C(=O)Nc2ccc(Cl)cc2)O1)NCCc1ccncc1	0.4	·	-1.8	70.9
C[C@@H]1CCCCO[C@H](CN(C)C(=O)Nc2cccc3ccccc23)[C@@H](C)CN([C@@H](C)CO)C(=O)c2cc(NC(=O)C3CCCCC3)ccc2O1	0.0	·	-84.8*	52.1
COc1ccc(CN(C)C[C@@H]2Oc3ccc(NC(=O)Nc4ccccc4)cc3C(=O)N([C@H](C)CO)C[C@@H]2C)cc1	-0.6	-0.6	2.3	24.1
Cc1noc(C)c1NC(=O)N(C)C[C@H]1Oc2c(NC(=O)CCCCCC(=O)Nc3ccccc3N)cccc2C(=O)N([C@@H](C)CO)C[C@H]1C	0.1	·	-85.8*	·
OC[C@@H]1[C@@H](c2ccc(-c3cccnc3)cc2)[C@H]2CN(CC3CC3)CCCCN12	-0.7	·	-48.8	44.2
C[C@H](CO)N1C[C@H](C)[C@H](CN(C)S(C)(=O)=O)Oc2ncc(C#Cc3cccc(F)c3)cc2C1=O	-0.3	·	-3.3	·
C[C@@H]1CN([C@H](C)CO)C(=O)c2c(c3ccccc3n2C)-c2ccccc2CO[C@@H]1CN(C)Cc1ccc(Cl)c(Cl)c1	-2.1	·	-84.5*	·
Cc1ccc(S(=O)(=O)N(C)C[C@@H]2OCCCC[C@@H](C)Oc3ccc(NC(=O)Nc4ccc(F)cc4)cc3C(=O)N([C@H](C)CO)C[C@@H]2C)cc1	·	-0.5	-83.5*	·
C[C@@H]1CN([C@@H](C)CO)C(=O)c2cc(C3=CCCCC3)cnc2O[C@H]1CN(C)C(=O)Cc1ccncc1	0.5	·	-18.7	·
COc1ccc2c3c([nH]c2c1)[C@H](CO)N(C(=O)NC(C)C)CC31CN(C(=O)C2CCCC2)C1	-0.2	·	11.4	·
C[C@@H]1CN([C@@H](C)CO)C(=O)c2cccc(NC(=O)C3CCOCC3)c2O[C@H]1CN(C)Cc1ccc(C(=O)O)cc1	0.2	·	42.2	2.4
O=C(C[C@@H]1C[C@H]2c3cc(NC(=O)C4CCC4)ccc3O[C@H]2[C@H](CO)O1)NCC1CC1	8.2	8.8	0.2	-5.5
C[C@H](NC(=O)C[C@H]1CC[C@@H](NC(=O)c2cccnc2)[C@H](CO)O1)c1ccccc1	-0.1	-0.8	17.0	-14.6
CCOC(=O)c1ccccc1NC(=O)C(C)Oc1cc(C)c(Cl)c(C)c1 (configuration not stated)	·	0.7	·	·
CO[C@H]1CN(C)C(=O)c2ccc(NS(=O)(=O)CC(F)(F)F)cc2OC[C@@H](C)N(Cc2nccs2)C[C@H]1C	0.0	0.3	-87.6*	25.5
CCC(=O)N1CC2(CCN(C(=O)Nc3ccc(F)cc3)CC2)c2c([nH]c3cc(OC)ccc23)[C@H]1CO	0.1	·	-84.3*	·
C[C@H]1CN([C@@H](C)CO)C(=O)c2cccc(NC(=O)CCCCCC(=O)Nc3ccccc3N)c2O[C@@H]1CN(C)C(=O)Nc1ccc(C(F)(F)F)cc1	2.0	0.4	-82.0*	·
O=C(C1CCCC1)N1CC(=O)N2[C@@H](CO)[C@H](c3ccc(C#CCc4ccccc4)cc3)[C@@H]2C1	1.0	·	-92.9*	·
C[C@@H]1CN([C@H](C)CO)C(=O)c2cc(NC(=O)NC3CCCCC3)ccc2O[C@@H](C)CCCCO[C@@H]1CN(C)C(=O)Nc1ccc(F)cc1	-1.9	-1.9	-88.0*	·
C[C@H](CO)N1C[C@H](C)[C@H](CN(C)Cc2cccc(C(F)(F)F)c2)Oc2ncc(Br)cc2C1=O	·	25.7	6.9	-13.0
SMILES	GASC1 inh	IDH1 R132H inh	Pf Dd2 growth	Tcruzi prolif
C[C@H]1CN([C@@H](C)CO)C(=O)c2cc(/C=C/c3ccccc3)cnc2O[C@H]1CN(C)C(=O)c1cccc(F)c1	·	-0.3	-62.5	106.7
Cc1ccc(S(=O)(=O)Nc2ccc3c(c2)CC(=O)N([C@H](C)CO)C[C@H](C)[C@H](CN(C)Cc2ccc(C(=O)Nc4ccccc4N)cc2)O3)cc1	0.2	0.3	-88.1*	76.4
Cc1ccc(-c2nnc(N3CCN(C(=O)CSc4nc(C)cc(C)n4)CC3)c3ccccc23)cc1	·	-0.1	·	·
CCCNC(=O)Nc1ccc2c(c1)OC[C@@H](C)N(C(=O)C1CC1)C[C@@H](C)[C@@H](OC)CN(C)C2=O	-2.0	0.0	·	·
O=C(C[C@H]1CC[C@H]2[C@@H](COC[C@H](O)CN2C(=O)c2ccccc2F)O1)NCc1ccc(-c2ccccc2)cc1	-2.0	·	-55.4	·
COc1ccc(NC(=O)Nc2ccc3c(c2)C(=O)N([C@@H](C)CO)C[C@H](C)[C@H](CN(C)S(=O)(=O)c2ccc(C)cc2)OCCCC[C@@H](C)O3)cc1	0.1	1.0	-86.1*	39.1
C[C@@H]1CN([C@H](C)CO)C(=O)c2cccc(NC(=O)Nc3ccc4c(c3)OCO4)c2O[C@@H]1CN(C)Cc1ccc(C(=O)Nc2ccccc2N)cc1	-1.2	·	-91.5*	109.6
COc1ccc(C2Oc3c(OC)cc(/C=C/COC4OC(CO)C(O)C(O)C4O)cc3C2CO)cc1OC (configuration not stated)	·	10.3	·	·
C[C@@H]1CCCCO[C@H](CN(C)CC2CCCCC2)[C@H](C)CN([C@H](C)CO)C(=O)c2cc(NC(=O)Nc3cccc4ccccc34)ccc2O1	-5.5	-0.8	-87.7*	122.3
C[C@@H]1CN([C@H](C)CO)C(=O)c2cc(NC(=O)NC3CCCCC3)ccc2O[C@@H](C)CCCCO[C@@H]1CN(C)C(=O)Nc1ccccc1	-0.2	·	-81.1*	33.1
C[C@@H]1CCCCO[C@H](CN(C)C(=O)Nc2ccc(F)cc2)[C@@H](C)CN([C@@H](C)CO)C(=O)c2cc(NC(=O)C3CCCCC3)ccc2O1	-0.2	·	-86.4*	65.8
CO[C@H]1CN(C)C(=O)c2ccc(NS(=O)(=O)CC(F)(F)F)cc2OC[C@H](C)N(C)C[C@@H]1C	-1.0	·	-86.8*	·
COc1ccccc1S(=O)(=O)N(C)C[C@@H]1OCc2ccccc2-c2c(n(C)c3ccccc23)C(=O)N([C@@H](C)CO)C[C@@H]1C	0.3	-1.1	-92.6*	41.5
C[C@@H]1CN([C@H](C)CO)S(=O)(=O)c2ccc(-c3ccncc3)cc2O[C@H]1CN(C)Cc1ccc(Oc2ccccc2)cc1	3.4	0.5	-87.4*	52.6
